# Results: ChEMBL document CHEMBL3421570, “Combinatorial Libraries As a Tool for the Discovery of Novel, Broad-Spectrum Antibacterial Agents Targeting the ESKAPE Pathogens” (J Med Chem, 2015)
# Calls of active or inactive are those of the source. The rule behind the calls is not given here.
# Assays:
# [1] = system: Enterococcus faecium; assay: Antimicrobial activity against Enterococcus faecium assessed as inhibition of microbial growth at 45 uM after 24 hrs; assay type: functional, organism-based
# Method in brief: (§1)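 Broth microdilution single-concentration read: overnight cultures diluted 1:1000, compound in DMF (≤2.0%) added, 37°C for 24 h, growth inhibition scored visually by lack of turbidity; triplicate. Gram-positives grown in TSB, Gram-negatives in LB.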
# [2] = system: Staphylococcus aureus; assay: Antimicrobial activity against Staphylococcus aureus assessed as inhibition of microbial growth at 45 uM after 24 hrs; assay type: functional, organism-based; method in brief: as §1
# [3] = system: Klebsiella pneumoniae; assay: Antimicrobial activity against Klebsiella pneumoniae assessed as inhibition of microbial growth at 45 uM after 24 hrs; assay type: functional, organism-based; method in brief: as §1
# [4] = system: Acinetobacter baumannii; assay: Antimicrobial activity against Acinetobacter baumannii assessed as inhibition of microbial growth at 45 uM after 24 hrs; assay type: functional, organism-based; method in brief: as §1
# [5] = system: Pseudomonas aeruginosa; assay: Antimicrobial activity against Pseudomonas aeruginosa assessed as inhibition of microbial growth at 45 uM after 24 hrs; assay type: functional, organism-based; method in brief: as §1
# [6] = system: Enterobacter cloacae; assay: Antimicrobial activity against Enterobacter cloacae assessed as inhibition of microbial growth at 45 uM after 24 hrs; assay type: functional, organism-based; method in brief: as §1
# [7] = system: Enterococcus faecium; assay: Antimicrobial activity against Enterococcus faecium assessed as inhibition of microbial growth after 24 hrs; assay type: functional
# Method in brief: (§2)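 Broth microdilution against multidrug-resistant clinical ESKAPE isolates. Overnight cultures (TSB for Gram-positives, LB for Gram-negatives) diluted 1:1000 in fresh medium, compound in DMF (≤2.0% DMF) added at decreasing concentrations, 37°C.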
# [8] = system: Staphylococcus aureus; assay: Antimicrobial activity against Staphylococcus aureus assessed as inhibition of microbial growth after 24 hrs; assay type: functional; method in brief: as §2
# [9] = system: Klebsiella pneumoniae; assay: Antimicrobial activity against Klebsiella pneumoniae assessed as inhibition of microbial growth after 24 hrs; assay type: functional; method in brief: as §2
# [10] = system: Acinetobacter baumannii; assay: Antimicrobial activity against Acinetobacter baumannii assessed as inhibition of microbial growth after 24 hrs; assay type: functional; method in brief: as §2
# [11] = system: Pseudomonas aeruginosa; assay: Antimicrobial activity against Pseudomonas aeruginosa assessed as inhibition of microbial growth after 24 hrs; assay type: functional; method in brief: as §2
# [12] = system: Enterobacter cloacae; assay: Antimicrobial activity against Enterobacter cloacae assessed as inhibition of microbial growth after 24 hrs; assay type: functional; method in brief: as §2
# [13] = system: Klebsiella pneumoniae; assay: Antimicrobial activity against Klebsiella pneumoniae isolate 1441 assessed as inhibition of microbial growth in presence of 100 uM efflux pump inhibitor reserpine after 24 hrs; assay type: functional, organism-based
# [14] = system: Enterococcus faecium; assay: Bactericidal activity against Enterococcus faecium after 24 hrs; assay type: functional
# [15] = system: Staphylococcus aureus; assay: Bactericidal activity against Staphylococcus aureus after 24 hrs; assay type: functional
# [16] = system: Klebsiella pneumoniae; assay: Bactericidal activity against Klebsiella pneumoniae after 24 hrs; assay type: functional
# [17] = system: Acinetobacter baumannii; assay: Bactericidal activity against Acinetobacter baumannii after 24 hrs; assay type: functional
# [18] = system: Pseudomonas aeruginosa; assay: Bactericidal activity against Pseudomonas aeruginosa after 24 hrs; assay type: functional
# [19] = system: Enterobacter cloacae; assay: Bactericidal activity against Enterobacter cloacae after 24 hrs; assay type: functional
# [20] = system: Staphylococcus aureus; assay: Effect on bacterial density of methicillin-resistant Staphylococcus aureus at MIC measured over 2 hrs period by time kill assay; assay type: functional, organism-based
# [21] = system: Staphylococcus aureus; assay: Bactericidal activity against methicillin-resistant Staphylococcus aureus assessed as cell survival recovery at MIC measured after drug wash out after 120 mins by time kill assay; assay type: functional
# Method in brief: (§3)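 MRSA from stationary phase was regrown 3 h in TSB and seeded at OD600 0.5. […] After 120 min, cells were centrifuged and washed, serially diluted and plated for CFU. Percent recovery is relative to no-drug controls.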
# [22] = system: Staphylococcus aureus; assay: Bactericidal activity against methicillin-resistant Staphylococcus aureus at MIC measured after drug wash out after 120 mins by time kill assay; assay type: functional; method in brief: as §3
# [23] = system: Enterococcus faecium; assay: Antibiofilm activity against Enterococcus faecium incubated for 24 hrs followed by biofilm resuspension in PBS and measured after 24 hrs; assay type: functional
# Method in brief: (§4)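 Biofilms grown 24 h in 96-well plates from overnight cultures standardized to OD600 0.5 in fresh medium (human serum only for S. aureus; TSB for Gram-positives, LB for Gram-negatives). Medium then replaced with fresh medium containing a concentration range above and below MIC, 37°C overnight. After 24 h biofilm resuspended in PBS, serially diluted, plated in duplicate, CFU counted after 24 h at 37°C. Activity relative to untreated; three technical replicates; MBEC50 reported.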
# [24] = system: Staphylococcus aureus; assay: Antibiofilm activity against Staphylococcus aureus incubated for 24 hrs followed by biofilm resuspension in PBS and measured after 24 hrs; assay type: functional; method in brief: as §4
# [25] = system: Klebsiella pneumoniae; assay: Antibiofilm activity against Klebsiella pneumoniae incubated for 24 hrs followed by biofilm resuspension in PBS and measured after 24 hrs; assay type: functional; method in brief: as §4
# [26] = system: Acinetobacter baumannii; assay: Antibiofilm activity against Acinetobacter baumannii incubated for 24 hrs followed by biofilm resuspension in PBS and measured after 24 hrs; assay type: functional; method in brief: as §4
# [27] = system: Pseudomonas aeruginosa; assay: Antibiofilm activity against Pseudomonas aeruginosa incubated for 24 hrs followed by biofilm resuspension in PBS and measured after 24 hrs; assay type: functional; method in brief: as §4
# [28] = system: Enterobacter cloacae; assay: Antibiofilm activity against Enterobacter cloacae incubated for 24 hrs followed by biofilm resuspension in PBS and measured after 24 hrs; assay type: functional; method in brief: as §4
# [29] = system: A549; assay: Cytotoxicity against human A549 cells after 48 hrs by MTT assay; assay type: cell-based; conditions: A549, 48 h
# Method in brief: (§5)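 A549 cells grown in F-12K with L-glutamine, 10% FBS, 1% penicillin-streptomycin, seeded at 1.0 × 10^5 ml−1, allowed to adhere 24 h (37°C, 5% CO2), then exposed to compound in 45% w/v (2-hydroxypropyl)-β-cyclodextrin vehicle for 48 h. MTT 4 h, formazan solubilized in DMSO, absorbance 540 nm. Percent recovery versus vehicle-only; IC50 derived; at least three independent experiments.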
# [30] = Selectivity index, ratio of IC50 for human A549 cells to MIC for Enterococcus faecium
# [31] = Selectivity index, ratio of IC50 for human A549 cells to MIC for Staphylococcus aureus
# [32] = Selectivity index, ratio of IC50 for human A549 cells to MIC for Klebsiella pneumoniae
# [33] = Selectivity index, ratio of IC50 for human A549 cells to MIC for Acinetobacter baumannii
# [34] = Selectivity index, ratio of IC50 for human A549 cells to MIC for Pseudomonas aeruginosa
# [35] = Selectivity index, ratio of IC50 for human A549 cells to MIC for Enterobacter cloacae
# [36] = Cytotoxicity against human A549 cells assessed as cell viability recovery up to 100 uM after 48 hrs by MTT assay; assay type: cell-based; conditions: read-out: Activity; method in brief: as §5
# [37] = Cytotoxicity against human A549 cells assessed as cell viability recovery at 225 uM after 48 hrs by MTT assay; assay type: cell-based; conditions: read-out: Activity; method in brief: as §5
# [38] = Induction of hemolysis in human RBC at 10 uM incubated for 15 mins; assay type: cell-based, Erythrocyte; conditions: red blood cells, read-out: Activity
# Method in brief: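 Human RBCs from whole blood, resuspended 20% v/v in HA buffer (NaCl, CaCl2), compound 10 μM, 15 min at 37°C. Centrifuged 5,500 g for 1 min, supernatant OD543 read. Percent hemolysis against DMF vehicle (0%) and 1.0% Triton X-100 (100%); triplicate.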
# [39] = system: Enterococcus faecium; assay: Induction of spontaneous mutation in Enterococcus faecium at 2 to 10 MIC; assay type: functional, organism-based
# [40] = system: Staphylococcus aureus; assay: Induction of spontaneous mutation in Staphylococcus aureus at 2 to 10 MIC; assay type: functional, organism-based
# [41] = system: Klebsiella pneumoniae; assay: Induction of spontaneous mutation in Klebsiella pneumoniae at 2 to 10 MIC; assay type: functional, organism-based
# [42] = system: Acinetobacter baumannii; assay: Induction of spontaneous mutation in Acinetobacter baumannii at 2 to 10 MIC; assay type: functional, organism-based
# [43] = system: Pseudomonas aeruginosa; assay: Induction of spontaneous mutation in Pseudomonas aeruginosa at 2 to 10 MIC; assay type: functional, organism-based; conditions: 2 to 10 x MIC
# [44] = system: Enterobacter cloacae; assay: Induction of spontaneous mutation in Enterobacter cloacae at 2 to 10 MIC; assay type: functional, organism-based
# [45] = system: Staphylococcus aureus; assay: Ratio of MIC for Staphylococcus aureus measured after 8 cycle passage to MIC for wild type Staphylococcus aureus; assay type: functional
# [46] = system: Klebsiella pneumoniae; assay: Ratio of MIC for Klebsiella pneumoniae measured after 8 cycle passage to MIC for wild type Klebsiella pneumoniae; assay type: functional
# [47] = system: Acinetobacter baumannii; assay: Ratio of MIC for Acinetobacter baumannii measured after 8 cycle passage to MIC for wild type Acinetobacter baumannii; assay type: functional
# [48] = system: Enterobacter cloacae; assay: Ratio of MIC for Enterobacter cloacae measured after 8 cycle passage to MIC for wild type Enterobacter cloacae; assay type: functional
# [49] = system: Staphylococcus aureus; assay: Antimicrobial activity against Staphylococcus aureus USA300 strain FPR3757 infected in mouse model of lethal peritonitis assessed as mouse survival at 2 uM, im dosed 1 hr post infection and measured after 5 days post infection; assay type: functional, organism-based
# Method in brief: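 Mice, six per group, infected i.p. with 1 × 10^8 CFU ml−1 S. aureus USA300 FPR3757 in PBS with 5% mucin. Compound given i.m. at 2 μM 1 h later; vehicle 45% w/v (2-hydroxypropyl)-β-cyclodextrin in water i.v.; vancomycin i.v. as control. Monitored twice daily for 5 days, pre-moribund animals euthanized. Survival compared by log-rank test.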
smiles,measurement,setting,value
CCCCCCCN1C(=N)N(CCCC[C@H]2CNC(=N)N2CCCCC2CCCCC2)C[C@@H]1CC1CCCCC1,growth inhibition (GI),[1],Active
same,growth inhibition (GI),[2],Active
same,growth inhibition (GI),[3],Active
same,growth inhibition (GI),[4],Active
same,growth inhibition (GI),[5],Active
same,growth inhibition (GI),[6],Active
same,MIC,[7],1.6 µM
same,MIC,[8],1.6 µM
same,MIC,[9],1.6 µM
same,MIC,[10],1.6 µM
same,MIC,[11],1.6 µM
same,MIC,[12],1.6 µM
same,growth inhibition (GI),[13],Active
same,MBC90,[14],2.9 µM
same,MBC90,[15],3.9 µM
same,MBC90,[16],4.5 µM
same,MBC90,[17],2.8 µM
same,MBC90,[18],4 µM
same,MBC90,[19],9.6 µM
same,Activity,[20],inactive
same,Survival,[21],0.2%
same,fold change (FC),[22],2.5
same,MBEC50,[23],28 µM
same,MBEC50,[24],7.6 µM
same,MBEC50,[25],6.3 µM
same,MBEC50,[26],14 µM
same,MBEC50,[27],34 µM
same,MBEC50,[28],13 µM
same,IC50,[29],> 225 µM
same,Selectivity Index,[30],>139
same,Selectivity Index,[31],>139
same,Selectivity Index,[32],>139
same,Selectivity Index,[33],>139
same,Selectivity Index,[34],>139
same,Selectivity Index,[35],>139
same,viability at 48 h,[36],> 65%
same,"viability at 48 h, 225 µM",[37],> 50%
same,"hemolysis at 0.25 h, 10 µM",[38],0.34%
same,Activity,[39],inactive
same,Activity,[40],inactive
same,Activity,[41],inactive
same,Activity,[42],inactive
same,Activity,[43],inactive
same,Activity,[44],inactive
same,Ratio,[45],16
same,Ratio,[46],<=8
same,Ratio,[47],<=8
same,Ratio,[48],<=8
same,Activity,[49],Active
